From PubChem
CaV13 ICDI inh = Primary screen for inhibitors of IQ motif and Ca2+-dependent inactivation inhibitor domain binding in CACNA1D, Förster resonance energy transfer in living cells, …; AID 743397; inhibition, % at 12.3 µM; HEK cells, CFP/YFP FRET ICDI-IQ, plate reader, 10 min; percent FRET-ratio fall versus neutral wells; 0.098% of 340,000 active;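 active = mean replicate inhibition of at least 30% and at least 1% of replicates passing that level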;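 note: 0% = median of the neutral control wells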
GC-A act = GC-A (human) enzyme activation; HEK293 GC-A cells, cGMP TR-FRET, EC30 ANP; 0% at EC30 ANP, 100% saturating ANP; 0.14% of 370,000 active; activation, % at 10 µM; P16066; AID 1671463; in the data active = activation above about 40%
NSD2 HMT inh = inhibitors of human histone methyltransferase NSD2; inhibition, % at 12.5 µM; AID 743445; NSD2 peptide methylation, AlphaScreen, 120 min; O96028; 0.54% of 310,000 active; in the data active = inhibition above about 50%
Casp6 inh = blocks human caspase-6 cleavage activity. purified caspase-6, Z-VEID-R110 cleavage fluorescence. inhibition, % at 12.5 µM. 0.53% of 350,000 active;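 active = mean inhibition across replicates at least about 35%, with every replicate also reaching that limit, limit read from the data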;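 note: 0% = median of neutral control wells and 100% = no fluorescence left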
Target sequence (P55212 24-179 limits assumed): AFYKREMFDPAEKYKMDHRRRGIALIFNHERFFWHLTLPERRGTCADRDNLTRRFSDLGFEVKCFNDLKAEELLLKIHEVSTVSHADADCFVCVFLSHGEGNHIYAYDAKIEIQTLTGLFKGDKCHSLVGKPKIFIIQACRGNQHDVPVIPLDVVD
Target sequence (P55212 194-293 limits assumed): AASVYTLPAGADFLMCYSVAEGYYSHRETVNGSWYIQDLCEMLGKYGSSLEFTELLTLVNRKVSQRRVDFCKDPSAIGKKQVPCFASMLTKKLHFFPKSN
NPR2 activator = GC-B (human) receptor activation. P20594. HEK293-GC-B cells, CNP EC30, cGMP TR-FRET; 0% at EC30 CNP, 100% saturating CNP. activation, % at 10 µM. 0.11% of 370,000 active;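 active = activation at 10 µM reaching about 35% in either raw or pattern-adjusted values, limit read from the data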
FN deposition inh = fibronectin deposition inhibition; AH1F fibroblasts, Alexa488-fibronectin deposition fluorescence, overnight; inhibition, % at 12.6 µM; 0.086% of 350,000 active; AID 743247;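 active = mean inhibition across replicates of 30% or more, regardless of how many single replicates reach that level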;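 note: positive control wells lacked labelled fibronectin entirely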
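test system = AH1F fibroblasts assembling fluorescent fibronectin matrix | quantity = 10000 AH1F cells per well | buffer or medium = DMEM plus 2% serum, read in PBS | doses = single dose, pinned | incubation = 1 h cell attachment, overnight exposure to compound and label | detection = fluorescence at 485 nm excitation, 525 nm emission | read-out basis = inhibition from reduced deposited-fibronectin fluorescence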
* hit, by the source's call; x = no result shown. Sampled rows, rich in hits. Any-hit rate of the full collection: about 0.99%.

SMILES | CaV13 ICDI inh | GC-A act | NSD2 HMT inh | Casp6 inh | NPR2 activator | FN deposition inh
O=C(COC(=O)c1cccc(OC(F)F)c1)Nc1cccc(S(=O)(=O)N2CCCC2)c1 | -3 | 1 | -1 | 60* | -7 | -1
Cc1cccc(-c2nc(CCNC(=O)c3ccco3)cs2)c1 | -5 | 1 | 1 | 42* | -1 | -6
Cc1ccc(Nc2c(-c3ccco3)nc3ccccn23)cc1 | -3 | 34 | 2 | -3 | 10 | -5
CCCC#Cc1cnc2c(c1)C(=O)N([C@@H](C)CO)C[C@H](C)[C@@H](CN(C)C(=O)Cc1ccncc1)O2 | x | x | x | -2 | x | x
CCOC(=O)CSc1nc(-c2ccccc2)ns1 | 10 | 55* | -2 | 0 | -12 | 1
O=c1c2c3c(sc2nc(NCCO)n1CCc1ccccc1)CCCCC3 | -3 | -6 | 5 | x | -7 | 2
CCN(CCNC(=O)C1CCCN(c2ncnc3c2nc2n3CCCCC2)C1)Cc1ccccc1 (stereo unspecified) | -7 | -7 | 7 | 7 | -6 | 1
CC(C)(C)S(=O)N1Cc2cc(C(=O)O)nc(-c3cccc(-c4cc5ccccc5o4)c3)c2[C@H]1CCO (stereo partly specified) | -7 | -2 | x | 36* | 2 | -10
CC(=O)Nc1ccc(Nc2nc(C)c([N+](=O)[O-])c(Nc3ccc(NC(C)=O)cc3)n2)cc1 | -6 | 33 | -3 | x | 38* | x
COc1cc(-c2nc3ccc(C)cn3c2Nc2ccc3c(c2)OCCO3)ccc1O | -5 | 36 | -1 | 1 | 39* | 5
C/C(=N\NC(=O)Cc1csc(N2CCOCC2)n1)c1ccccc1 | -4 | 6 | 0 | x | -5 | -5
Cn1c(SCC(=O)NC2CCCC2)nnc1-c1ccncc1 | -5 | 0 | -4 | x | 2 | 5
CCOC(=O)c1c(NC(=O)C2CC(Cl)=CCC2C(=O)O)sc2c1CC(C)(C)OC2 (stereo unspecified) | -11 | -1 | 2 | 43* | -2 | -3
NC(c1csc(Nc2nccc(C(F)(F)F)n2)n1)C1CCCCC1 (stereo unspecified) | -12 | -1 | 3 | -5 | 50* | -6
CCOC(=O)Nc1ccc2c(c1)N(C(=O)CCN(C)C)c1ccccc1CC2 | -20 | 2 | -2 | 5 | 0 | 1
CC(C)(C)c1ccc(C(=O)NNc2cc(N3CCOCC3)nc(N3CCOCC3)n2)cc1 | 0 | 1 | 4 | -2 | -4 | -5
O=[N+]([O-])c1ccc(COc2cccnc2)cc1 | -6 | 0 | -4 | 1 | -1 | x
Cc1csc(NC(=O)CSc2sc3c(O)cc(=O)[nH]c3c2C#N)n1 | -3 | 2 | 41 | 79* | 3 | 13
Cc1ccc(S(=O)(=O)N(C)C[C@H]2Oc3ccc(NC(=O)CCCCCC(=O)Nc4ccccc4N)cc3C(=O)N([C@H](C)CO)C[C@@H]2C)cc1 | x | x | x | -1 | x | x
COC(=O)c1ccc(=O)c2nc3/c(=C/O)c(O)cc(=O)c3[nH]c12 | x | -9 | x | 66* | -15 | x
O=C(CN1CCOCC1)NCC[C@H]1CC[C@@H](NC(=O)Nc2ccccc2)[C@@H](CO)O1 | x | x | x | -1 | x | 3
COc1ccc(CNC(=O)c2cccc3c(-c4cccc(C(N)=O)c4)coc23)cc1OC | -9 | 33 | -3 | 16 | 38* | 4
Cc1ccc(S(=O)(=O)Nc2ccc(Br)cc2C(NCC(=O)O)c2ccccc2)cc1 (stereo unspecified) | -6 | 0 | -6 | x | 0 | x
CCN(CC)CCN(Cc1cc2cc3c(cc2[nH]c1=O)OCO3)C(=S)NCCCOC | -2 | 5 | 8 | 0 | 2 | 3
C[C@H]1CCCCO[C@H](CN(C)S(=O)(=O)c2cccs2)[C@@H](C)CN([C@@H](C)CO)C(=O)c2cc(NS(C)(=O)=O)ccc2O1 | x | x | x | 1 | x | x
SMILES | CaV13 ICDI inh | GC-A act | NSD2 HMT inh | Casp6 inh | NPR2 activator | FN deposition inh
CCOc1ccc(S(=O)(=O)Nc2cc(NS(=O)(=O)c3ccc(OCC)cc3)cc(C(=O)O)c2)cc1 | -5 | -2 | 25 | 70* | 0 | x
O=C(Cc1cccc2ccccc12)Nc1ccccc1F | x | x | -2 | x | x | x
COc1cccc(S(=O)(=O)N[C@H]2CC[C@H](CCNC(=O)Nc3cc(F)ccc3F)O[C@H]2CO)c1 | x | x | x | -173 | x | -2
COc1ccc(-n2nc3c(c2NC(=O)c2c(-c4ccccc4Cl)noc2C)CS(=O)(=O)C3)cc1 | -7 | -4 | -1 | 42* | -4 | x
CCCCCOc1ccc(C2C(C(=O)c3ccc(C)o3)=C(O)C(=O)N2c2cc(C)on2)cc1 (stereo unspecified) | -8 | 10 | 1 | 39* | 0 | 3
Cc1ccc(OCc2nnc(SCC(=O)NC3CCCCC3)n2C)cc1 | x | 1 | -2 | x | -1 | x
CC(C)=CC(=O)OCC(=O)Nc1nc(C)c(Cl)cc1Cl | -5 | 1 | x | x | 0 | -6
CC(=S)/C=C1\Sc2ccccc2N1C | -7 | 1 | x | -1 | -3 | x
C=CCn1c(=O)c2c3c(sc2n2c(Nc4ccccc4)nnc12)CCCC3 | 2 | 26 | 3 | x | 26 | x
Cc1nc2ccc(NC(=O)CCC3CCCC3)cc2s1 | -6 | -2 | -2 | 81* | -1 | -3
Cc1noc(C)c1S(=O)(=O)N(C)C[C@@H]1OCCCC[C@H](C)Oc2ccc(NS(=O)(=O)c3cccs3)cc2C(=O)N([C@@H](C)CO)C[C@H]1C | x | x | x | 1 | x | x
COCOc1cc(O)c2c(=O)c(OCOC)c(-c3ccc(OCOC)c(OCOC)c3)oc2c1 | x | -3 | x | 51* | -7 | x
O=C(Nc1ccccc1F)N[C@@H]1CC[C@H](CCNS(=O)(=O)c2ccc(Cl)cc2)O[C@H]1CO | x | x | x | -1 | x | x
Fc1cnc(N2CCN(c3ccccc3)CC2)nc1N1CCN(c2ccccc2)CC1 | -3 | 2 | 3 | -1 | -4 | 30*
CC(C)(C)OC(=O)[C@H](Cc1ccccc1)NC(=O)c1ncn2c1c(=O)[nH]c1ccc(Br)cc12 | -5 | 19 | x | 2 | 39* | 1
O=c1c2sc3nc(N4CCOCC4)c4c(c3c2ncn1CCc1ccccc1)CCCC4 | -4 | 16 | -1 | x | 23 | -4
CO[C@H]1CN(C)C(=O)c2cc(NC(=O)C3CC3)ccc2OC[C@H](C)N(C(=O)c2ccccc2F)C[C@H]1C | x | x | x | 0 | x | -5
COc1ccccc1-c1ccc([C@@H]2[C@H](CO)N(CC3CC3)C23CN(S(C)(=O)=O)C3)cc1 | x | x | x | 1 | x | -8
CC(C)(C)C(=O)Cn1ncc(Br)c(Br)c1=O | -4 | 62* | 12 | 0 | 1 | 15
